Only some compounds are listed: those with a hit (about 2.8% of all), similar ones and a draw of the others.
SF-1 act: activators of human nuclear receptor SF-1. CHO-K1 Gal4-SF-1 LBD luciferase reporter; % increase over DMSO SF-1-specific signal. 1.9% of 65,000 active. activation, % at 10 µM;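 active = activation above the mean activation of all tested compounds plus 3 SD, cut at about 50% in these data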
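Material: Gal4–SF-1 LBD one-hybrid luciferase reporter in CHO-K1 cells | Amount: 4,000 cells per well | Compound dosing: 10 µM single point, 1% DMSO | Schedule: 20 h compound treatment, 37 °C | Measured by: SteadyLite luciferase luminescence | Evaluation: Percent activation versus DMSO | Control set: DMSO-treated SF-1-transfected cells as negative, DMSO-treated mock-transfected cells lacking SF-1 as background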
Jurkat viability: cytotoxicity toward Jurkat cells; Jurkat E6.1 viability, ATP luminescence, 48 h; inhibition, % at 4 µM; 1.2% of 56,000 active; AID 463;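 active = inhibition above the mean inhibition of all tested compounds plus 3 SD, cut at about 28% in these data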
MT1-MMP txn act: activates MT1-MMP transcription. HT1080 MT1-MMP promoter luciferase reporter, luminescence, overnight; active compounds read high. activation factor at 10 µM. 0.16% of 86,000 active;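 active = activation factor of at least 2 for MT1-MMP transcription at 10 µM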
HEK293 NFkB inh: inhibitors of the PMA/ionomycin-induced NF-kB reporter in HEK293 cells | HEK-293 NF-kB luciferase reporter, luminescence | inhibition, % at 3 µM | 0.21% of 62,000 active | AID 465;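 active = inhibition above the mean of all tested compounds plus 3 SD, cut at about 40% in these data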
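System – HEK-293 cells with stable firefly luciferase reporter driven by four HIV NF-kB elements · Doses – one dose, 3 µM · Schedule – 1 h compound pre-incubation, 16 h PMA/ionomycin at 37 °C · Technique – luminescence from luciferase substrate reagent · Measure – percent inhibition normalized per plate to DMSO and reference-inhibitor controls · Replicates – tested once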
RORA act: activates the human nuclear receptor RORA | P35398 | CHO-K1 Gal4-RORA LBD luciferase reporter, luminescence; percent increase over mock-subtracted basal signal | activation, % at 10 µM | 1.5% of 65,000 active | AID 560;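 active = activation above the mean of all tested compounds plus 3 SD, cut at about 49% in these data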
Target sequence (P35398 whole entry, looked up, the tested form may be a part): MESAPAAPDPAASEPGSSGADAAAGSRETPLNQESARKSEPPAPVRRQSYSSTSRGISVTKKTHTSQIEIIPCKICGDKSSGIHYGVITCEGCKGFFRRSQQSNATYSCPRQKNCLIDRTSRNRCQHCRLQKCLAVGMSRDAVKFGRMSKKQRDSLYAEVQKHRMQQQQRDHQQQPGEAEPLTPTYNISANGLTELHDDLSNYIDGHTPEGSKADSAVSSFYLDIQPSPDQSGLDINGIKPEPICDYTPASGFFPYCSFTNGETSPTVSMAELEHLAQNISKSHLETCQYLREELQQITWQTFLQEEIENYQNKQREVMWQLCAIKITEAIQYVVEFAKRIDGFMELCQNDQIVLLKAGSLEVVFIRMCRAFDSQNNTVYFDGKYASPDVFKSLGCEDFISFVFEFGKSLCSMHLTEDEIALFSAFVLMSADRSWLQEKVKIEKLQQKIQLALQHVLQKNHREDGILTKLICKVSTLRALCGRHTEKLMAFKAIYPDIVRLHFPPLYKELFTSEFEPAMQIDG
Numbers stand for hits; 0 = inactive; - = no result shown.

SMILES	SF-1 act	Jurkat viability	MT1-MMP txn act	HEK293 NFkB inh	RORA act
COCCn1c(=O)[nH]c2cc(C(=O)NC3CCCCCC3)ccc2c1=O	0	0	0	0	0
COc1ccccc1-n1cnc2cc(NCc3ccco3)ccc21	56	58	0	0	50
CSc1nnc2c3ccccc3n(CCc3ccccc3)c2n1	0	37	0	58	0
Cc1cc(C)cc(NC(=O)CSc2nnc(-c3ccccc3Br)o2)c1	0	0	0	0	0
COc1cccc(OC)c1-c1nn2c(-c3cc(-c4ccccc4)n[nH]3)nnc2s1	0	66	-	0	0
Cc1[nH]nc(N=CC2=C(O)CC(C)(C)CC2=O)c1-c1ccc(Cl)cc1	0	0	0	0	83.2
O=C(Nc1cccc(Cl)c1)N1CCCC1	-	-	0	-	-
CCN(CC)c1ccc(NC(=O)c2cc(OC)cc(OC)c2)c(C)c1	0	94	0	0	0
Cn1c(=O)c2c(nc(NCCCO)n2Cc2cccc(Br)c2)n(C)c1=O	0	0	0	0	0
COC(=O)NCc1ccc2c(c1)OCO2	-	-	0	-	-
Cc1nc(NC(C)c2ccccc2)c2oc3ccccc3c2n1 (centres undefined)	0	30	0	0	0
COc1ccc(C(=O)NC(C)c2nc3ccccc3n2C)cc1OC (centres undefined)	0	-	0	0	0
O=C(Nc1ccc(-c2cn3ccsc3n2)cc1)C1CC1	61	0	0	0	0
O=C1C(C=NCc2ccncc2)=C(O)c2ccccc21	-	-	0	-	-
COc1ccc(Cn2c(=O)oc3ccc(C)cc32)cc1OC	0	40	0	0	0
O=C(Nc1ccc(-c2cn3ccsc3n2)cc1)C1CCCC1	58	0	0	0	0
CC(=O)c1ccc(OCC(=O)NC2CCS(=O)(=O)C2)cc1 (centres undefined)	0	0	0	0	0
CC1(C)CC(=O)C(C=Nc2ccc3[nH]ncc3c2)=C(O)C1	79.1	0	0	0	0
CC1(C)CC(=O)C2=C(C1)Nc1ccccc1N=C2	57.7	0	0	0	0
COc1ccc(NC(=O)c2cc(C3CC3)on2)c(OC)c1	56.3	0	0	0	0
NC(=O)c1sc2nccc(Nc3ccccc3)c2c1N	0	0	0	45	0
CC(=O)Nc1ccc2c(c1)nc(CN1CCCC1)n2C	-	-	0	-	-
CCOC(=O)N1CCC(Nc2nc3ccccc3nc2NS(=O)(=O)c2ccc(Cl)cc2)CC1	53.5	0	0	0	0
O=C(NCc1ccc2c(c1)OCO2)C1CC(=O)N(C2CCCCCCC2)C1 (centres undefined)	0	0	0	0	0
CCCc1nc2ccccc2c(C(=O)OCC(=O)Nc2cccc(S(=O)(=O)N3CCOCC3)c2)c1CC	-	-	0	-	-
SMILES	SF-1 act	Jurkat viability	MT1-MMP txn act	HEK293 NFkB inh	RORA act
O=C(CN1C(=O)c2ccccc2C1=O)Nc1ccc(-c2nc3ccccc3o2)cc1	0	0	0	0	0
COc1ccc(NC(=O)c2oc3ccccc3c2C)c(OC)c1	57.5	-	0	0	62.3
CC1(C)CN(O)CCN1O	0	-	0	-	0
COC(=O)c1cccc(NC(=O)c2cccs2)c1C	-	-	0	-	-
O=C(Nc1ccc2c(c1)ncn2-c1ccccc1)c1ccco1	0	0	0	0	52
CCOc1ccc(N=CC2=C(O)CC(C)(C)CC2=O)cc1	68.0	0	0	0	0
O=C(CCCn1c(SCC(=O)NCC2CCCO2)nc2ccccc2c1=O)NCC1CCCO1 (centres undefined)	0	-	0	0	0
Cc1nc(N[C@@H](Cc2ccccc2)C(=O)O)c2oc3ccccc3c2n1	-	-	0	-	-
COC(=O)C1=C(CN2CCCc3ccccc32)NC(=O)NC1c1ccc(F)cc1 (centres undefined)	0	0	0	70.5	0
Cc1ccc(NC(=O)c2ocnc2C)cc1Cl	72	-	0	0	61
O=C(CSc1ncnc2c1oc1ccccc12)c1cccs1	71	0	0	0	0
O=C(OCC(=O)c1c[nH]c2ccccc12)C1=COCCO1	109	0	2.1	0	55
COc1ccc2nc3sc(C(=O)NCc4cccs4)c(N)c3cc2c1	74	0	0	0	0
CCc1cccc(C)c1NC(=O)c1cc(C)oc1C	0	0	0	0	0
COc1ccc(Cn2c(C3CC3)nc3ccc(NC(C)=O)cc3c2=O)cc1	57.9	0	0	0	76.7
Cc1cccc(N(CC(N)=O)S(C)(=O)=O)c1C	0	0	0	0	0
CC1(C)CC(=O)C(C=Nc2ccc3cn[nH]c3c2)=C(O)C1	0	0	0	0	0
COc1ccc(-c2noc(Cc3cccs3)n2)cc1	0	0	0	0	57
CCCCOC(=O)c1ccc(NC(=O)C2CCCO2)cc1 (centres undefined)	0	0	0	0	0
O=C(CCN1C(=O)c2ccccc2C1=O)Nc1ccc(-c2cn3ccsc3n2)cc1	65	0	0	0	0
CCc1nnc(NC(=O)CSc2nnc(-c3ccccc3O)n2-c2ccc(C)cc2C)s1	0	80	0	0	0
C/C(N)=C(/C#N)C(=O)CSc1nnc(-c2ccc(OC(F)F)cc2)o1	63	0	0	0	0
Nc1nc2ccccc2n1/N=C/c1ccc(Br)cc1	69	0	0	0	70
CC(=O)c1ccc(O)c(CO)c1	0	-	0	-	0
O=C(c1cccs1)N1CCn2c1nc1ccccc12	53	0	0	0	0
SMILES	SF-1 act	Jurkat viability	MT1-MMP txn act	HEK293 NFkB inh	RORA act
O=C(CCN1C(=O)c2ccccc2C1=O)Nc1ccc(-c2nc3ccccc3o2)cc1	53	0	0	0	50
O=C(/C=C/Nc1cccc(O)c1)c1ccccc1	57.4	0	-	0	0
O=C1NC(=O)C2C1C(c1ccccc1)N1C3C(=O)NC(=O)C3C(c3ccccc3)N21 (centres undefined)	-	-	0	-	-
CC(C)(C)CC(=O)NCc1ccc(F)cc1	-	-	0	-	-
Clc1ccc(OCc2nnc(-c3ccccc3Br)o2)c(Cl)c1	0	0	0	0	90
Cc1ccc(-c2cc(C(=O)NCCN3CCOCC3)no2)cc1	0	0	0	0	0
Cc1ccc(S(=O)(=O)CCC(=O)Nc2nccs2)cc1	-	-	0	-	-
O=C(NCCSCc1ccco1)Nc1ccc(Cl)cc1	65	0	0	0	0
CCOC(=O)c1cnc(Nc2nc3ccccc3o2)nc1CSc1ncccn1	0	0	0	0	0
COc1cccc(C(=O)NC2CCSC2=O)c1 (centres undefined)	0	0	0	0	0
CNC(=O)N(C1=NCC(C)(C)S1)c1ccc(F)c(Cl)c1	0	48.6	0	0	0
COc1ccccc1-c1nn2c(-c3ccco3)nnc2s1	59	-	0	-	0
CCOC(=O)N1CCC(NC(=O)CC(NS(=O)(=O)c2ccc(Cl)cc2)c2ccco2)CC1 (centres undefined)	0	0	0	0	0
CSc1c(CC(=O)NCCO)n(C)c2ccccc12	0	0	0	0	0
COc1cccc(NC(=O)CSc2nnc(-c3cc(C)n(-c4ccccc4)c3C)o2)c1	0	0	0	41	0
CC(C)(C)C(=O)c1sc(Nc2ccccc2)nc1N	0	0	0	0	0
